The IC50 is the point on the concentration scale where inhibition reaches its midpoint. Read a high IC50 as lower potency.

Ten compounds from ChEMBL document CHEMBL4007405 (J Med Chem, 2017) can be followed below.

Positions of bridges follow the written chain, without caps; N, C: chain ends. Residues, ends and D or L forms follow the SMILES beside them.

Series [1] deals with T1, Lethal factor (Bacillus anthracis) (UniProt P15917).
T1 sequence (whole entry): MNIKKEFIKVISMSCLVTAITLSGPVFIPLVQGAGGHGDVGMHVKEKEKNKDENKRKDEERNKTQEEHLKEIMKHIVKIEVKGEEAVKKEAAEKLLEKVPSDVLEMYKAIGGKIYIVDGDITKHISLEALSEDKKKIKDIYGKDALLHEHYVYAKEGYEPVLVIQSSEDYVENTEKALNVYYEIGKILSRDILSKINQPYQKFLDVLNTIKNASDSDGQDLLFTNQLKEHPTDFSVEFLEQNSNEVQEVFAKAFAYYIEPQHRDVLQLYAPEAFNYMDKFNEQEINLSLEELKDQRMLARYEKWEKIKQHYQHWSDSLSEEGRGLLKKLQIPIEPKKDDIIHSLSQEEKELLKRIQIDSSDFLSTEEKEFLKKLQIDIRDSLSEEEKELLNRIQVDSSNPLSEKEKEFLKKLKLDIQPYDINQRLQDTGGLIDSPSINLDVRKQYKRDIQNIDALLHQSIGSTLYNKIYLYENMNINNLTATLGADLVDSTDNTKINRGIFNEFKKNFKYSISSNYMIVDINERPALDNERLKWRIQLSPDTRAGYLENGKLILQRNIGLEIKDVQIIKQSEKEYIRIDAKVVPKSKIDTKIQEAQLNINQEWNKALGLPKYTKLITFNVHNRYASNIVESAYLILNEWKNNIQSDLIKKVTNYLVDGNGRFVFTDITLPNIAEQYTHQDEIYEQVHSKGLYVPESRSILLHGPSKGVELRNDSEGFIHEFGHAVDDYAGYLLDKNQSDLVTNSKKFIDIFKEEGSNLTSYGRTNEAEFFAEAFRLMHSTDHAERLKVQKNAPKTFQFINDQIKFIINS
Description: (§1) Inhibition of Bacillus anthracis lethal factor protease preincubated for 30 mins prior to addition of substrate containing fluorescent proteins CyPet and YPet measured every 2 mins for 3 hrs by FRET assay. The method in brief: (§2)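 Preincubated with peptide from 1 nM to 10 μM for 30 min at room temperature. CyPet–YPet substrate (LF consensus sequence with (GGS)6 linkers) then added to a final 10 nM. FRET read every 2 min for 3 h with excitation at 405 nm and emission ratio It/I0 at 535 nm. Initial velocities fitted to log(inhibitor)–response with variable Hill slope. Run in triplicate.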

In series [2] the target is T2, Lethal factor (Bacillus anthracis, UniProt P15917).
T2 sequence (P15917 whole entry): T1 sequence (whole entry)

For the next series, the system named is HeLa. In words: Cytotoxicity against human HeLa cells up to 100 uM after 48 hrs by MTT assay. It counts as cell-based. An outline of the steps: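 HeLa cells grown in DMEM with 10% FBS, penicillin and streptomycin at 37° C, 5% CO2. About 3 × 10^3 cells per well were seeded for 24 h, washed with PBS, then exposed to peptides in DMEM/10% FBS for 48 h at 37° C. MTT was added for 2 h and formazan dissolved in DMSO. Absorbance read at 595 nm with 670 nm background subtracted.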

Series [3] concerns the target T2, Lethal factor. The description is as §1. The method in brief:
as §2

In the case of `CC[C@H](C)[C@@H]1NC(=O)[C@@H]2CSSC[C@H](NC(=O)[C@H](CCCNC(=N)N)NC(=O)[C@@H]3CSSC[C@H](NC1=O)C(=O)N[C@@H]([C@@H](C)O)C(=O)N[C@@H](CCCNC(=N)N)C(=O)NCC(=O)N[C@@H](Cc1ccccc1)C(=O)N3)C(=O)N[C@@H](CC(C)C)C(=O)N[C@H]1CSSC[C@H](NC(=O)[C@H](Cc3c[nH]c4ccccc34)NC(=O)CNC(=O)[C@H](CCCNC(=N)N)NC(=O)[C@H](CCCNC(=N)N)NC1=O)C(=O)N[C@@H](CCCNC(=N)N)C(=O)N2` (cyclo(CICTRGFCRCLCRRGWCR); disulfide 1-10, 3-8, 12-17), the inhibition result in series [1] is “Dose-dependent effect”.

For the compound `CC[C@H](C)[C@@H]1NC(=O)[C@@H]2CSSC[C@H](NC(=O)[C@H](CCCNC(=N)N)NC(=O)[C@@H]3CSSC[C@H](NC1=O)C(=O)N[C@@H]([C@@H](C)O)C(=O)N[C@@H](CCCNC(=N)N)C(=O)NCC(=O)N[C@@H](Cc1ccccc1)C(=O)N3)C(=O)N[C@@H](Cc1c[nH]c3ccccc13)C(=O)N[C@H]1CSSC[C@H](NC(=O)[C@H](Cc3c[nH]c4ccccc34)NC(=O)[C@H](CCCNC(=N)N)NC(=O)[C@H](CCCNC(=N)N)NC(=O)[C@H](CCCNC(=N)N)NC1=O)C(=O)N[C@@H](CCCNC(=N)N)C(=O)N2` (cyclo(CICTRGFCRCWCRRRWCR); disulfide 1-10, 3-8, 12-17), the inhibition entry in series [1] is “Dose-dependent effect”.

Turning to `C[C@@H](O)[C@@H]1NC(=O)[C@@H]2CSSC[C@H](NC(=O)[C@H](Cc3ccccc3)NC(=O)CNC(=O)[C@H](CCCNC(=N)N)NC1=O)C(=O)N[C@@H](CCCNC(=N)N)C(=O)N[C@H]1CSSC[C@H](NC(=O)[C@H](CCCNC(=N)N)NC(=O)[C@@H]3CSSC[C@H](NC(=O)[C@H](Cc4c[nH]c5ccccc45)NC1=O)C(=O)N[C@@H](CCCNC(=N)N)C(=O)N[C@@H](CCCNC(=N)N)C(=O)N[C@@H](CCCNC(=N)N)C(=O)N[C@@H](Cc1c[nH]c4ccccc14)C(=O)N3)C(=O)N[C@@H](Cc1c[nH]c3ccccc13)C(=O)N2` (cyclo(CRCWCRRRWCRCWCTRGF); disulfide 1-14, 3-12, 5-10), in series [1], the inhibition result is “Dose-dependent effect”.

Compound `N=C(N)NCCC[C@@H]1NC(=O)[C@H](CCCNC(=N)N)NC(=O)[C@@H]2CSSC[C@H](NC(=O)[C@H](Cc3c[nH]c4ccccc34)NC(=O)[C@H](CCCNC(=N)N)NC1=O)C(=O)N[C@@H](CCCNC(=N)N)C(=O)N[C@H]1CSSC[C@H](NC(=O)[C@H](CCCNC(=N)N)NC(=O)[C@@H]3CSSC[C@H](NC(=O)[C@H](Cc4c[nH]c5ccccc45)NC1=O)C(=O)N[C@@H](CCCNC(=N)N)C(=O)N[C@@H](CCCNC(=N)N)C(=O)N[C@@H](CCCNC(=N)N)C(=O)N[C@@H](Cc1c[nH]c4ccccc14)C(=O)N3)C(=O)N[C@@H](Cc1c[nH]c3ccccc13)C(=O)N2` (cyclo(CRCWCRRRWCRCWCRRRW); disulfide 1-14, 3-12, 5-10) gave an IC50 on Lethal factor [2] of 0.25 µM. Further, the Activity result with HeLa is listed as “Non-Toxic”. The inhibition result in series [1] was “Dose-dependent effect”.

Take `CC[C@H](C)[C@@H]1NC(=O)[C@@H]2CSSC[C@H](NC(=O)[C@H](CCCNC(=N)N)NC(=O)[C@@H]3CSSC[C@H](NC1=O)C(=O)N[C@@H]([C@@H](C)O)C(=O)N[C@@H](CCCNC(=N)N)C(=O)NCC(=O)N[C@@H](Cc1ccccc1)C(=O)N3)C(=O)N[C@@H](CC(C)C)C(=O)N[C@H]1CSSC[C@H](NC(=O)[C@H](Cc3c[nH]c4ccccc34)NC(=O)[C@H](CCCNC(=N)N)NC(=O)[C@H](CCCNC(=N)N)NC(=O)[C@H](CCCNC(=N)N)NC1=O)C(=O)N[C@@H](CCCNC(=N)N)C(=O)N2` (cyclo(CICTRGFCRCLCRRRWCR); disulfide 1-10, 3-8, 12-17): the inhibition entry in series [1] was “Dose-dependent effect”.

`CC[C@H](C)[C@@H]1NC(=O)[C@@H]2CSSC[C@H](NC(=O)[C@H](CCCNC(=N)N)NC(=O)[C@@H]3CSSC[C@H](NC1=O)C(=O)N[C@@H]([C@@H](C)O)C(=O)N[C@@H](CCC(=O)O)C(=O)NCC(=O)N[C@@H](Cc1ccccc1)C(=O)N3)C(=O)N[C@@H](CC(C)C)C(=O)N[C@H]1CSSC[C@H](NC(=O)[C@H](C(C)C)NC(=O)CNC(=O)[C@H](CCCNC(=N)N)NC(=O)[C@H](CCCNC(=N)N)NC1=O)C(=O)N[C@@H](CCCNC(=N)N)C(=O)N2` (cyclo(CICTEGFCRCLCRRGVCR); disulfide 1-10, 3-8, 12-17): in series [1], the inhibition entry was “Dose-dependent effect”. At Lethal factor [3], this compound had an IC50 of 3.5 µM.

In the case of `CC[C@H](C)[C@@H]1NC(=O)[C@@H]2CSSC[C@H](NC(=O)[C@H](CC(=O)O)NC(=O)[C@@H]3CSSC[C@H](NC1=O)C(=O)N[C@@H]([C@@H](C)O)C(=O)N[C@@H](CCCNC(=N)N)C(=O)NCC(=O)N[C@@H](Cc1ccccc1)C(=O)N3)C(=O)N[C@@H](CC(C)C)C(=O)N[C@H]1CSSC[C@H](NC(=O)[C@H](C(C)C)NC(=O)CNC(=O)[C@H](CCCNC(=N)N)NC(=O)[C@H](CCCNC(=N)N)NC1=O)C(=O)N[C@@H](CCCNC(=N)N)C(=O)N2` (cyclo(CDCLCRRGVCRCICTRGF); disulfide 1-14, 3-12, 5-10), the inhibition entry in series [1] was “Dose-dependent effect”.

As to `C[C@@H](O)[C@@H]1NC(=O)[C@@H]2CSSC[C@H](NC(=O)[C@H](Cc3c[nH]c4ccccc34)NC(=O)[C@H](CCCNC(=N)N)NC(=O)[C@H](CCCNC(=N)N)NC1=O)C(=O)N[C@@H](CCCNC(=N)N)C(=O)N[C@H]1CSSC[C@H](NC(=O)[C@H](CCCNC(=N)N)NC(=O)[C@@H]3CSSC[C@H](NC(=O)[C@H](Cc4c[nH]c5ccccc45)NC1=O)C(=O)N[C@@H](CCCNC(=N)N)C(=O)N[C@@H](CCCNC(=N)N)C(=O)N[C@@H](CCCNC(=N)N)C(=O)N[C@@H](Cc1c[nH]c4ccccc14)C(=O)N3)C(=O)N[C@@H](Cc1c[nH]c3ccccc13)C(=O)N2` (cyclo(CRCWCRRRWCRCWCTRRW); disulfide 1-14, 3-12, 5-10), the inhibition entry in series [1] is “Dose-dependent effect”.

In the case of `C[C@@H](O)[C@@H]1NC(=O)[C@@H]2CSSC[C@H](NC(=O)[C@H](Cc3c[nH]c4ccccc34)NC(=O)CNC(=O)[C@H](CCCNC(=N)N)NC1=O)C(=O)N[C@@H](CCCNC(=N)N)C(=O)N[C@H]1CSSC[C@H](NC(=O)[C@H](CCCNC(=N)N)NC(=O)[C@@H]3CSSC[C@H](NC(=O)[C@H](Cc4c[nH]c5ccccc45)NC1=O)C(=O)N[C@@H](CCCNC(=N)N)C(=O)N[C@@H](CCCNC(=N)N)C(=O)N[C@@H](CCCNC(=N)N)C(=O)N[C@@H](Cc1c[nH]c4ccccc14)C(=O)N3)C(=O)N[C@@H](Cc1c[nH]c3ccccc13)C(=O)N2` (cyclo(CRCWCRRRWCRCWCTRGW); disulfide 1-14, 3-12, 5-10), in series [1], the inhibition entry was “Dose-dependent effect”.

As for `CC(C)C[C@@H]1NC(=O)[C@@H]2CSSC[C@H](NC(=O)[C@H](CCCNC(=N)N)NC(=O)[C@@H]3CSSC[C@H](NC1=O)C(=O)N[C@@H](CCCNC(=N)N)C(=O)N[C@@H](CCCNC(=N)N)C(=O)NCC(=O)N[C@@H](C(C)C)C(=O)N3)C(=O)N[C@@H](Cc1c[nH]c3ccccc13)C(=O)N[C@H]1CSSC[C@H](NC(=O)[C@H](Cc3ccccc3)NC(=O)CNC(=O)[C@H](CCCNC(=N)N)NC(=O)[C@H]([C@@H](C)O)NC1=O)C(=O)N[C@@H](CCCNC(=N)N)C(=O)N2` (cyclo(CLCRRGVCRCWCTRGFCR); disulfide 1-10, 3-8, 12-17), the inhibition result in series [1] is “Dose-dependent effect”. At Lethal factor [3], this compound returned an IC50 of 0.205 µM.
